Reference: ChEMBL document CHEMBL3232870, “Discovery of 3-(4-methanesulfonylphenoxy)-N-[1-(2-methoxy-ethoxymethyl)-1H-pyrazol-3-yl]-5-(3-methylpyridin-2-yl)-benzamide as a novel glucokinase activator (GKA) for the treatment of type 2 diabetes mellitus” (Bioorg Med Chem, 2014)

Target: T1, Hexokinase-4 (Homo sapiens) (UniProt P35557)
T1 sequence (whole entry): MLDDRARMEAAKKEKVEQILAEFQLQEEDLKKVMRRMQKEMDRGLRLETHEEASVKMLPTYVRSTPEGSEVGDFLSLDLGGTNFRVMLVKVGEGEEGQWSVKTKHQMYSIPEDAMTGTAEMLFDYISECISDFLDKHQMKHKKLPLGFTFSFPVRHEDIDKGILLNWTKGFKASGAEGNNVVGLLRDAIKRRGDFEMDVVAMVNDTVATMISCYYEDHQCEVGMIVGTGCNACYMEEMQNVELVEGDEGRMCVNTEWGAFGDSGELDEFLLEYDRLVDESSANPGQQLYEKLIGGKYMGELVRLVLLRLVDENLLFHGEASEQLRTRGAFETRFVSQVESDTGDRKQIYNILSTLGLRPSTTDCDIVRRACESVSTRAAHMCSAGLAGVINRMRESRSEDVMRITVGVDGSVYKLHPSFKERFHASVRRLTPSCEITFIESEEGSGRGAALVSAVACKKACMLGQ
Test: Activity of recombinant human pancreatic glucokinase assessed as glucose half-maximal saturation concentration
How it was run: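 Purified recombinant human pancreatic glucokinase coupled enzymatic assay, compounds in DMSO. Buffer: HEPES pH 7.4, KCl, MgCl2, DTT, ATP, NADP, G6PDH. Half-saturation glucose concentration S0.5 was reported. Values are means of three duplicate runs.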

`Cc1cccnc1-c1cc(Oc2ccc(S(C)(=O)=O)cc2)cc(C(=O)Nc2nc(CN3CCN(C)CC3)cs2)c1` and `Cc1cccnc1-c1cc(Oc2ccc(S(C)(=O)=O)cc2)cc(C(=O)Nc2nc(CN3CCOCC3)cs2)c1` are within 1.5-fold of each other in S50: 3.44 mM for the first, 3.24 mM for the second.

First: COCC(C)NCc1csc(NC(=O)c2cc(Oc3ccc(S(C)(=O)=O)cc3)cc(-c3ncccc3C)c2)n1 (centres undefined)
Second: Cc1cccnc1-c1cc(Oc2ccc(S(C)(=O)=O)cc2)cc(C(=O)Nc2nc(CNC(C)C)cs2)c1
The S50 of the first is 1.8-fold lower: 2.27 mM for the first, 3.98 mM for the second.

`COCCN(C)Cc1csc(NC(=O)c2cc(Oc3ccc(S(C)(=O)=O)cc3)cc(-c3ncccc3C)c2)n1` and `COCCN(CCOC)Cc1csc(NC(=O)c2cc(Oc3ccc(S(C)(=O)=O)cc3)cc(-c3ncccc3C)c2)n1` are within 1.5-fold of each other in S50: 4.56 mM for the first, 5.43 mM for the second.

First: Cc1cccnc1-c1cc(Oc2ccc(S(C)(=O)=O)cc2)cc(C(=O)Nc2ccn(C)n2)c1
Second: COCCOCn1ccc(NC(=O)c2cc(Oc3ccc(S(C)(=O)=O)cc3)cc(-c3ncccc3C)c2)n1
The S50 of the first is 1.7-fold higher: 3.89 mM for the first, 2.33 mM for the second.

First: C#CCNCc1csc(NC(=O)c2cc(Oc3ccc(S(C)(=O)=O)cc3)cc(-c3ncccc3C)c2)n1
Second: CCCNCc1csc(NC(=O)c2cc(Oc3ccc(S(C)(=O)=O)cc3)cc(-c3ncccc3C)c2)n1
The S50 of the first is 2-fold lower: 2.21 mM for the first, 4.51 mM for the second.

Going from `Cc1cccnc1-c1cc(Oc2ccc(S(C)(=O)=O)cc2)cc(C(=O)Nc2nc(CC(=O)NC3CC3)cs2)c1` to `CCNC(=O)Cc1csc(NC(=O)c2cc(Oc3ccc(S(C)(=O)=O)cc3)cc(-c3ncccc3C)c2)n1`, the S50 rises from 1.78 mM to 4.35 mM (2.4-fold).

`Cc1cccnc1-c1cc(Oc2ccc(S(C)(=O)=O)cc2)cc(C(=O)Nc2nccs2)c1` and `Cc1cccnc1-c1cc(Oc2ccc(S(C)(=O)=O)cc2)cc(C(=O)Nc2ncc(F)s2)c1` are within 1.5-fold of each other in S50: 2.01 mM for the first, 1.95 mM for the second.

First: COC(CNCc1csc(NC(=O)c2cc(Oc3ccc(S(C)(=O)=O)cc3)cc(-c3ncccc3C)c2)n1)OC
Second: CCN(CC)Cc1csc(NC(=O)c2cc(Oc3ccc(S(C)(=O)=O)cc3)cc(-c3ncccc3C)c2)n1
The S50 of the first is 10-fold lower: 0.57 mM for the first, 5.79 mM for the second.

`Cc1cccnc1-c1cc(Oc2ccc(S(C)(=O)=O)cc2)cc(C(=O)Nc2ccn(CCN3CCOCC3)n2)c1` and `Cc1cccnc1-c1cc(Oc2ccc(S(C)(=O)=O)cc2)cc(C(=O)Nc2nc(CN3CCNCC3)cs2)c1` are within 1.5-fold of each other in S50: 3.54 mM for the first, 3.08 mM for the second.

Tested on: Mus musculus
Test: Antidiabetic activity in po dosed C57BL/J6 mouse assessed as reduction of glucose AUC preincubated for 30 mins followed by glucose challenge measured after 30 to 180 mins by oral glucose tolerance test

In the case of `COCCOCn1ccc(NC(=O)c2cc(Oc3ccc(S(C)(=O)=O)cc3)cc(-c3ncccc3C)c2)n1`, the Activity is reported as “Dose-dependent effect”.
